RAD54 branch: inhibitors of human RAD54 branch migration; RAD54 Holliday junction branch migration, FAM/BHQ fluorescence; inhibition, % at 10.4 µM; actives 0.14% (n = 360,000); AID 602329;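 active = mean normalized replicate activity at least 40 and at least half of replicates scoring 40 or more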;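 note: 0% = median of neutral control wells and 100% = median of positive control wells; inhibitors cause a drop in the FAM fluorescence signal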
dFosB act-1: enhances mouse delta FosB homodimer DNA binding. P13346. purified delta FosB, TAMRA-CDK5 oligo fluorescence polarization; percent of positive-control signal above neutral wells. activation, % at 25 µM. actives 0.99% (n = 340,000). AID 493131;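 active = mean activation above about 17%, with every replicate also reaching it, limit read from the data, passing the limit was not always enough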
RAD52 inh: RAD52 (human) annealing inhibition; P43351; recombinant RAD52 DNA annealing, FRET fluorescence; inhibition, % at 18.7 µM; actives 0.46% (n = 360,000); AID 651710;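 active = every replicate showing at least 50% inhibition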
S100A4 inh HTS: S100A4-myosin IIA interaction inhibition; S100A4/TAMRA-MyoIIA peptide fluorescence polarization; inhibition, % at 10.7 µM; actives 0.14% (n = 360,000); AID 652163;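 active = mean inhibition of at least 70% across replicates, with every replicate also reaching that level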
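System – human S100A4 monomer protein, biochemical binding assay · Buffer or medium – Calcium-containing HEPES buffer, pH 7.2 · Timing – 5 min between mix addition and reading · Also added – TAMRA-labelled myosin IIA heavy-chain peptide probe, 5 nM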
MLL AF4-AF9 inh: blocks AF4 peptide binding to human AF9; P42568; AlphaScreen, biotin-AF4 peptide binding to FLAG-AF9; inhibition, % at 10 µM; actives 0.47% (n = 350,000);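 active = every replicate reaching a set inhibition limit, whatever the replicate mean, cut at about 25% in these data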;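 note: 0% = plate neutral control median and 100% = total signal loss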
Target sequence (P42568 whole entry, looked up): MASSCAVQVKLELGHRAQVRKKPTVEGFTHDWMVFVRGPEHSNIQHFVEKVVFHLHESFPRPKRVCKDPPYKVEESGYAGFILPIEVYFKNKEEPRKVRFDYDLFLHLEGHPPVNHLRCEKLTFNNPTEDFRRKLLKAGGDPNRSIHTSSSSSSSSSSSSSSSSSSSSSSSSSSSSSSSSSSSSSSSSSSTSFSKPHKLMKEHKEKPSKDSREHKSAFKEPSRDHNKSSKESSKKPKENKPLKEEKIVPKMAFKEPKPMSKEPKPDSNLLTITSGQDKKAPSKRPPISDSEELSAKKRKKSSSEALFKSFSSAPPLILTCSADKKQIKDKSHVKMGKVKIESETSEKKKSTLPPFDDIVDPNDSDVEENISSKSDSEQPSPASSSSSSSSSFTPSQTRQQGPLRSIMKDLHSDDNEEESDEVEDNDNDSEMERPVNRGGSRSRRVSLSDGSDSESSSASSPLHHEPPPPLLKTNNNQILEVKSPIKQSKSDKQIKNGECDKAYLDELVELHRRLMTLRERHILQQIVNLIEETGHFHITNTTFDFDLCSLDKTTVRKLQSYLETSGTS
dFosB act-2: delta FosB (mouse) homodimer activation; shares compounds with dFosB act-1; purified delta FosB, TAMRA-CDK5 oligo fluorescence polarization; normalised: neutral wells 0, positive control 100; activation, % at 24.9 µM; 2,400 tested, under 10 active; AID 588690;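 active = highest replicate activation at or above 34% and every replicate reaching that threshold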;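 note: higher polarization means more probe DNA bound by delta FosB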
The depositor's hits bear a star; nt = not tested or not shown. The list is not random: actives were taken first. Their share in the collection is about 1.5%.

SMILES	RAD54 branch	dFosB act-1	RAD52 inh	S100A4 inh HTS	MLL AF4-AF9 inh	dFosB act-2
C#C[C@]1(O)CCC2C3CCC4=CC(=O)CC[C@@H]4C3CC[C@@]21C (stereo partly specified)	-5	5	-4	2	-2	nt
COc1ccc(CNS(=O)(=O)c2ccc(S(=O)(=O)N3CCCCC3)cc2)cc1	-5	41*	nt	nt	nt	1
C[C@@H]1CN([C@@H](C)CO)C(=O)c2cc(-c3ccc(C(=O)N(C)C)cc3)cnc2O[C@@H]1CN(C)C(=O)c1ccncc1	9	nt	-1	7	-2	nt
C/C(=N\NC(=O)c1ccc(OC2OCCOC2Oc2ccc(C(=O)N/N=C(\C)c3ccncc3)cc2)cc1)c1ccncc1 (stereo unspecified)	nt	97*	-8	2	-26	3
Nc1cc(=O)[nH]c(SCC(=O)Nc2ccc([N+](=O)[O-])cc2)n1	-7	-8	-8	0	-18	nt
COc1ccc(S(=O)(=O)n2nc(-c3ccc(Cl)cc3)cc2N)cc1OC	25	-11	-25	23	5	nt
CCOc1ccc2nc(N(CCN(C)C)C(=O)c3ccc4c(c3)CCCC4)sc2c1	-7	30*	nt	nt	nt	0
C[C@@H]1CN([C@@H](C)CO)C(=O)c2cc(NC(=O)NC3CCCCC3)ccc2O[C@@H]1CN(C)S(=O)(=O)c1ccc(F)cc1	6	nt	-22	13	-1	nt
CS(=O)(=O)c1cccc(C(=O)Nc2ccc(-c3nc4ccccc4[nH]3)cc2)c1	0	37*	-10	-15	0	8
NC(=O)c1nn(-c2ccccc2)nc1NC(=O)Cn1nnc(-c2ccccc2)n1	8	22*	nt	nt	nt	4
O=C(C[C@H]1CC[C@@H](NC(=O)c2cccc(F)c2)[C@@H](CO)O1)NCCN1CCCC1	15	nt	-9	14	1	nt
CCOCCOC(=O)c1[nH]c2c(c1C)C(=O)CC(c1ccccc1)C2 (stereo unspecified)	17	-2	1	-3	3	nt
COc1ccc(C(=O)Nc2ccc(NC(=O)c3ccco3)cc2)cc1	nt	51*	-7	-6	4	1
O=C(CN1C(=O)/C(=C/c2ccccc2)Sc2ccccc21)NCCCN1CCOCC1	-3	-11	-13	0	0	nt
COC(=O)c1cn(CC(=O)Nc2ccc(OC)cc2)c2ccccc12	-2	4	-9	-4	4	nt
C[C@H]1CN([C@@H](C)CO)C(=O)c2cc(-c3cccc(C(=O)N(C)C)c3)cnc2O[C@H]1CN(C)C	6	nt	5	7	-3	nt
Nc1cc(C(=O)N/N=C/c2cccc([N+](=O)[O-])c2)n[nH]c1=O	-1	18*	-4	-4	7	-1
O=C(CN1CCCCC1)Nc1c2c(nc3ccccc13)N(c1ccccc1)CC2	nt	56*	-13	4	1	-1
NC(=S)N=Nc1c(O)n(CCCl)c2ccccc12	nt	2	-8	0	0	nt
COc1ccc(S(=O)(=O)Nc2ccc3c(c2)C(=O)N([C@H](C)CO)C[C@@H](C)[C@H](CN(C)S(=O)(=O)c2cn(C)cn2)OCCCC[C@@H](C)O3)cc1	-3	nt	1	35	-1	nt
COCC#Cc1ccc2c(c1)O[C@H](CN(C)C)[C@H](C)CN([C@H](C)CO)S2(=O)=O	-9	nt	-7	4	-2	nt
COc1ccc(C(=O)Nc2ccc(C(=O)NCCc3ccc(OC)c(OC)c3)cc2)cc1	2	41*	-14	-4	-1	3
CC(C)NC(=O)N(C)C[C@@H]1Oc2cc(-c3cncnc3)ccc2S(=O)(=O)N([C@H](C)CO)C[C@H]1C	0	nt	4	23	0	nt
COc1ccc(/C=N/NC(=O)c2cc(-c3ccc4c(c3)OCO4)n[nH]2)cc1OC	nt	73*	9	-1	-1	-4
COc1cc2c(cc1OC)C(C)N(C(=O)c1cc3c(=O)oc4ccc(C)cc4c3s1)CC2 (stereo unspecified)	-13	41*	-16	1	-5	4
SMILES	RAD54 branch	dFosB act-1	RAD52 inh	S100A4 inh HTS	MLL AF4-AF9 inh	dFosB act-2
COc1ccc(NC(=O)N(C)C[C@H]2Oc3ccc(NC(=O)Nc4ccc(F)cc4)cc3CC(=O)N([C@@H](C)CO)C[C@H]2C)cc1	-4	nt	-10	15	0	nt
CC(=O)N(C)C[C@H]1Oc2cc(-c3cccc(C#N)c3)ccc2S(=O)(=O)N([C@H](C)CO)C[C@@H]1C	-1	nt	8	-12	1	nt
COc1ccccc1N1CCN(CC(=O)c2ccc(F)cc2)CC1	2	-4	-10	-10	4	nt
Cc1ccc2[nH]c3c(=O)n(CC(=O)NCc4ccco4)ncc3c2c1	3	26*	-34	1	-1	2
COc1ccc(C)cc1Nc1nc(N)c2ccccc2n1	30	27*	41	30	0	1
O=C(N/N=C\C=C\c1ccc(Br)cc1)c1ccc2c(c1)OCO2	8	24*	-9	-4	-3	3
CCOC(=O)c1cc(NC(=O)N(C(C)C)C(C)C)c(C)nc1C	-2	0	nt	nt	nt	nt
C[C@@H]1CN([C@@H](C)CO)C(=O)c2cc(C#C[C@@H](C)O)cnc2O[C@H]1CN(C)C(=O)CN1CCOCC1	3	nt	-6	4	-2	nt
Cc1c(C(=O)Nc2ccc(-c3nnc4n3CCCCC4)cc2)oc2c1ccc1ccccc12	4	32*	nt	nt	nt	4
COc1cccc(-n2nnc3c(=O)n(CC(=O)Nc4ccc(C)cc4)cnc32)c1	nt	27*	5	27	-2	-6
COc1ccc(-c2cc3nc4ccccc4n3c(N)c2C#N)cc1	nt	19*	-13	2	-12	6
COc1ccc(-c2cc(-c3cccs3)c(C#N)c(SCC(=O)NCc3ccccc3OC)n2)cc1	8	23*	nt	nt	nt	3
Cc1ccc(-c2cc(C(F)F)nc3sc4c(=O)[nH]cnc4c23)cc1	0	33*	-35	6	0	0
COc1cccc(NC(=O)N[C@H]2CC[C@@H](CC(=O)Nc3ccccc3)O[C@H]2CO)c1	-4	nt	9	3	2	nt
CCC(C)(C)C1CCC2(CC1)NC(=O)N(CC(=O)N1CCN(S(=O)(=O)c3cc(C)ccc3C)CC1)C2=O (stereo unspecified)	-21	45*	-2	1	0	6
CC(=O)Nc1ccc(NC(=O)c2ccc(NS(=O)(=O)c3cc(C(C)(C)C)cc(C)c3C)cc2)cc1	5	54*	-7	-4	1	9
O=C(N/N=C/c1ccc2c(c1)OCO2)c1sc2cc(Cl)ccc2c1Cl	nt	-4	nt	nt	nt	nt
O=C(NCC[C@@H]1CC[C@H](NC(=O)C2CCCCC2)[C@H](CO)O1)c1ccc(F)cc1	-9	nt	-8	-5	-1	nt
O=C(NNC(=O)c1c(O)c2ccccc2[nH]c1=O)c1ccccc1Br	-14	52*	-7	-1	1	0
CN(C)c1ccc(C(CNC(=O)c2ccccc2F)c2c[nH]c3ccccc23)cc1 (stereo unspecified)	nt	-7	-4	3	7	nt
CC(=O)Nc1ccc(Nc2cc(C)nc3c(-c4ccc(Cl)cc4)cnn23)cc1	nt	18*	nt	nt	nt	-7
COc1ccc(CN(C)CC(O)COc2ccc(-c3ccccc3)cc2)cc1OC (stereo unspecified)	7	19*	0	-3	17	-8

Screening results deposited in PubChem by Broad Institute.
